The results in this text go back to ChEMBL document CHEMBL5338714, “Design, synthesis and biological evaluation of biphenyl-benzamides as potent FtsZ inhibitors” (Eur J Med Chem, 2022).

Data set [1] concerns Bacillus subtilis. As to the kind of experiment: Selectivity ratio of MBC for Bacillus subtilis ATCC9372 to MIC for Bacillus subtilis ATCC9372. Type of data set: functional. The gist of the method: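 After 24 h of broth microdilution, 5 µL from clear wells plated on LB agar and incubated aerobically for 24 h at 37 °C. MBC is the lowest concentration with no colonies. Ratio is MBC over MIC, with ≤4 taken as bactericidal and >4 as bacteriostatic.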

In data set [2] the test system is Bacillus subtilis. As to the kind of experiment: Antibacterial activity against Bacillus subtilis 618 assessed as bacterial growth inhibition incubated for 18 hrs by CLSI based broth microdilution method. Type of data set: functional. The gist of the method:
(§1)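 CLSI broth microdilution. Log-phase bacteria in Mueller Hinton broth added to 2-fold serial dilutions spanning 128 to 0.25 or 2 to 0.004 µg/mL. Incubated aerobically for 18 h at 37 °C, then OD600 read. MIC is the lowest concentration giving ≥90% growth inhibition; three independent assays.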
For orientation: In broth dilution the organism is exposed to a series of concentrations in liquid medium.

Data set [3] is described as follows: Metabolic stability in mouse liver microsomes assessed as compound remaining preincubated for 5 mins followed by NADPH addition measured immediately by LC/MS analysis. Type of data set: ADME, Microsome. The conditions noted are these: read-out: Stability. In general terms: Microsomes from liver hold many membrane-bound enzymes, among them those of drug oxidation.

A short description of data set [4]: Metabolic stability in human liver microsomes assessed as intrinsic clearance preincubated for 5 mins followed by NADPH addition measured upto 45 mins by LC/MS analysis. The format is ADME, Microsome. The conditions noted are these: time < 50 min, read-out: CLH. The gist of the method: (§2)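 Liver microsomes at 0.75 mg/mL final protein, with test article and NADPH regeneration system (6 mM) in 100 mM phosphate buffer, pH 7.4. Preincubated 5 min at 37 °C, then started with NADPH. Quenched with acetonitrile containing internal standard at 5, 15, 30 and 45 min, centrifuged, and percent remaining measured by LC/MS. Ketanserin served as reference.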

Data set [5] deals with Bacillus subtilis. As to the kind of experiment: Antibacterial activity against Bacillus subtilis MG27 assessed as bacterial growth inhibition incubated for 18 hrs by CLSI based broth microdilution method. Type of data set: functional. The method, boiled down: as §1
The target in data set [6] is T1, Cell division protein FtsZ (Staphylococcus aureus) (UniProt P0A031).
T1 sequence (whole entry): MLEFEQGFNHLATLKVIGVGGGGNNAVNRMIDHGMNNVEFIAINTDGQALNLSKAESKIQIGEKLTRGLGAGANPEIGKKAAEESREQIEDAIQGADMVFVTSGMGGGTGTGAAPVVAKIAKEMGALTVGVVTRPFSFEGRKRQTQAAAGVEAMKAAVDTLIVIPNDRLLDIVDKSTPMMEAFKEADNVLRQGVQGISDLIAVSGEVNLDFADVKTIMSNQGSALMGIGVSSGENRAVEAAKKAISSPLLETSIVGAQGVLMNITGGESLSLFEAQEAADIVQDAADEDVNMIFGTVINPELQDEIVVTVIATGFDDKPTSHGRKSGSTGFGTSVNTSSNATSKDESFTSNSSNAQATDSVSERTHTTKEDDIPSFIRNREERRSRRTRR
As to the kind of experiment: Inhibition of recombinant Staphylococcus aureus FtsZ assessed as FtsZ polymerization at 10 ug/ml in presence of GTP by absorbance based turbidity assay. The conditions noted are these: dose 10.0 µg/ml. The gist of the method: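 Recombinant S. aureus FtsZ (12 µM) with 1 mM GTP and compound in 50 mM Hepes, 50 mM KCl, 5 mM MgCl2. Polymerization followed continuously at 25 °C as light scattering (A340).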

Data set [7] has as its system Staphylococcus aureus. As to the kind of experiment: Induction of resistance in Staphylococcus aureus ATCC29213 assessed as fold increase in MIC at 0.5 times MIC after 18 passages incubated for 24 hrs by resistance development assay. Type of data set: functional. The gist of the method: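 Serial passage of S. aureus ATCC29213. Initial MIC was found by broth microdilution. Bacteria from the 0.5 × MIC tubes (duplicate) were diluted to about 5 × 10^5 CFU/mL and re-exposed to compound for 24 h at 35 °C, then fold increase in MIC was determined. Repeated for 18 passages, with norfloxacin as comparator.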

The subject of data set [8] is Staphylococcus aureus. As to the kind of experiment: Antibacterial activity against Staphylococcus aureus ATCC29213 assessed as bacterial growth inhibition incubated for 18 hrs by CLSI based broth microdilution method. The format is functional. The gist of the method: as §1
Data set [9] is described as follows: Tmax in ICR mouse at 5 mg/kg, po measured for 0.25 to 24 hrs by LC-MS/MS analysis. The format is ADME, organism-based. The conditions noted are these: in vivo, time 0.25-24 hrs. The method, boiled down:
(§3)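 Male ICR mice dosed orally with a solution of 5% DMSO, 4% ethanol, 5% Cremophor EL and 86% water. Blood collected at 15, 30 min, 1, 2, 4, 6, 8 and 24 h; plasma stored at -20 °C. Plasma levels measured by LC-MS/MS; parameters by non-compartmental analysis, with bioavailability relative to the 1 mg/kg iv dose.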

Data set [10] can be described thus: Metabolic stability in mouse liver microsomes assessed as intrinsic clearance preincubated for 5 mins followed by NADPH addition measured upto 45 mins by LC/MS analysis. Type of data set: ADME, Microsome. The conditions noted are these: time < 50 min, read-out: CLH. The method, boiled down: as §2
Data set [11] is described as follows: AUC (0 to t) in ICR mouse at 5 mg/kg, po measured for 0.25 to 24 hrs by LC-MS/MS analysis. The format is ADME, organism-based. On the set-up: time lower 0.25 hrs, dose 5 mg/kg, time upper 24 hrs, route po. The conditions noted are these: in vivo. The gist of the method: as §3
Data set [12] has as its system Staphylococcus aureus. As to the kind of experiment: Bactericidal activity against Staphylococcus aureus ATCC25923 incubated for 24 hrs by broth microdilution method. The format is functional. The gist of the method:
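MBC from the broth microdilution plates (MHB, 2-fold dilutions). After 24 h, 5 µL aliquots from clear wells were plated on LB agar and incubated aerobically 24 h at 37 °C, then colonies counted. MBC = lowest concentration with no colonies.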

The subject of data set [13] is Pseudomonas aeruginosa. As to the kind of experiment: Antibacterial activity against Pseudomonas aeruginosa 15690 assessed as bacterial growth inhibition incubated for 18 hrs by CLSI based broth microdilution method. The format is functional. The gist of the method: (§4)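 Broth microdilution to CLSI guidelines. Log-phase bacteria grown in Mueller Hinton broth, diluted, then exposed to 2-fold serial dilutions of compound (128 to 0.25 µg/mL or 2 to 0.004 µg/mL). Incubated aerobically 18 h at 37 °C. Growth read as OD600. MIC = lowest concentration giving ≥90% growth inhibition. Three independent assays.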

For data set [14], the system named is Staphylococcus aureus. As to the kind of experiment: Antibacterial activity against ampicillin-resistant Staphylococcus aureus 669 assessed as bacterial growth inhibition incubated for 18 hrs by CLSI based broth microdilution method. Type of data set: functional. The gist of the method:
as §4

Data set [15] in a line: Metabolic stability in rat liver microsomes assessed as intrinsic clearance preincubated for 5 mins followed by NADPH addition measured upto 45 mins by LC/MS analysis. Type of data set: ADME, Microsome. As to conditions: time < 50 min, read-out: CLH. The method, boiled down: as §2
The test system of data set [16] is Staphylococcus aureus. As to the kind of experiment: Antibacterial activity against Staphylococcus aureus ATCC25923 assessed as reduction in bacterial count at 4 times MIC measured for 3 hrs by time kill curve assay. Type of data set: functional, organism-based. The method, boiled down:
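Time-kill: log-phase cultures diluted to about 10^6 CFU/mL in MHB with compound at 1×, 2×, 4× or 8× MIC (vancomycin at 2× MIC), shaken at 37 °C. Samples taken at 3, 6, 12 and 24 h, serially diluted and plated on LB agar. Colonies counted after 24 h at 37 °C; detection limit 10^3 CFU/mL.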

Data set [17] in a line: Selectivity index, ratio of CC50 for African green monkey Vero cells to MIC for Bacillus subtilis ATCC9372. Type of data set: toxicity, cell-based. As to conditions: read-out: Selectivity Index. The method, boiled down: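 CC50 in Vero cells (72 h Alamar blue) divided by broth microdilution MIC against B. subtilis ATCC9372.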
In data set [18] the test system is Escherichia coli. As to the kind of experiment: Antibacterial activity against Escherichia coli 25922 assessed as bacterial growth inhibition incubated for 18 hrs by CLSI based broth microdilution method. The format is functional. The method, boiled down:
as §1

In brackets after ≈: the same amount, converted by molar mass. Activity calls are given as the source filed them. The calls are words filed in the database; no cut-off is given here.

Turning to `Cc1cc(Cl)ccc1-c1cccc(COc2ccc(F)c(C(N)=O)c2F)c1`, the Selectivity ratio in [1] worked out at 4. Besides, the minimum inhibitory concentration (MIC) is 0.008 µg/mL (≈ 0.0206 µM) in data set [2]; 0.031 µg/mL (≈ 0.0799 µM) in [5]; 0.25 µg/mL (≈ 0.645 µM) in data set [8]; above 128 µg/mL in data set [13]; 0.06 µg/mL (≈ 0.155 µM) in [14]; above 128 µg/mL in data set [18]. Also, the remaining at 0 min in data set [3] came out at 100%. The CLint scaled is 15.5 mL/min/kg in [4], 1070 mL/min/kg in data set [10] and 183 mL/min/kg in [15]. In [6], the inhibition result is “Active”. The “fold change (FC)” value in [7] stood at 4. For the same compound, the Tmax in [9] amounted to 30 min. Besides, the AUC(0-t) in data set [11] worked out at 544 ng·h/mL. The compound also displayed an MBC in data set [12] of 0.25 µg/mL (≈ 0.645 µM). For the same compound, the result in [16] was Active. Besides, the selectivity ratio in data set [17] was above 645.

The MIC is the lowest concentration that inhibits growth of the organism. As usually defined, the Tmax is the time from dosing to the highest level. In general, AUC(0-t) refers to exposure summed from dosing to a finite time, without extrapolation to infinity. For orientation: MBC means the lowest tested concentration that kills the bacteria rather than only halting them.
